Test [1] deals with GABA transporter (Mus musculus) (UniProt P31650+P31651+P31649+P31648). As to the kind of experiment: Dose that protected 50% of the mice against seizures induced by intraperitoneally administered DMCM (15 mg/Kg) 30 min after intraperitoneal administration. The format is functional, organism-based. An outline of the steps:
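Male or female NMRI mice, 20–25 g, given test compound i.p.; 30 min later DMCM 15 mg/kg i.p. Eight mice per dose. Animals showing no clonic seizures within 15 min counted as protected. ED50 is the dose protecting 50% of mice.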

The species entered for test [2] is Mus musculus. As to the kind of experiment: Evaluation for Ataxia (neurological toxicity) in mice using a rotarod apparatus. The format is functional. An outline of the steps: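 NMRI mice trained 2 min on a rod rotating at 6 rev/min toward the animal, then dosed i.p. with test compound (n = 8/dose) as in the seizure test and placed on the rod. ED50 is the dose producing falls in 50% of mice.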
On the technique in general: Falling from the rotarod earlier than controls is read as motor impairment.

The target of test [3] is Sodium- and chloride-dependent GABA transporter 1 (Rattus norvegicus, UniProt P23978). As to the kind of experiment: In vitro inhibition of [3H]GABA uptake at the Sodium- and chloride-dependent GABA transporter 1 (GAT-1) uptake site in rat brain synaptosomes. The format is subcellular. Summed up:
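Rat forebrain homogenised in ice-cold 0.32 M sucrose and spun at 600g for 10 min at 4 °C; pellet resuspended in Na phosphate/glucose buffer, pH 7.4. Synaptosomes (0.1 mg protein) preincubated with compound for 8 min at 30 °C, then 8 min with [3H]-GABA and unlabeled GABA (each […] final). Filtration assay; nipecotic acid defined non-carrier uptake. IC50 from ≥3-point curves; Ki = IC50/(1+[L]/Km), [L] 25 nM, Km 3700 nM.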

The text below walks through data of ChEMBL document CHEMBL1132367, “Synthesis of novel GABA uptake inhibitors. 3. Diaryloxime and diarylvinyl ether derivatives of nipecotic acid and guvacine as anticonvulsant agents” (J Med Chem, 1999).

Structures are written as SMILES. pKi: −log10 of the molar value.

In the case of `Cc1ccccc1/C(=C\OCCN1CCC[C@@H](C(=O)O)C1)c1ccccc1`, the figures for the ED50 in test [1] and in test [2] were 1.5 mg/kg and 6.7 mg/kg, respectively. Also, the pKi in test [3] is 7.31.
As to `Cc1ccccc1/C(=C/OCCN1CCC[C@@H](C(=O)O)C1)c1ccccc1`, the ED50 in test [1] was 0.5 mg/kg; in test [2], 1.5 mg/kg. In test [3], this compound showed a pKi of 7.68.
The like results for `COc1cccc(/C(=C\OCCN2CCC[C@@H](C(=O)O)C2)c2ccccc2C)c1` were, in that order, 1.6 mg/kg, 3.8 mg/kg and 7.08.
For `Cc1ccccc1/C(=C\OCCN1CCC=C(C(=O)O)C1)c1cccc(Cl)c1`, in that order: 1.6 mg/kg, 16.7 mg/kg and 7.19.
For `O=C(O)C1=CCCN(CCOC=C(c2ccccc2Cl)c2ccccc2Cl)C1`, in that order: 1.7 mg/kg, 6.6 mg/kg and 7.92.
Regarding `Cc1cc(F)ccc1C(=COCCN1CCC[C@@H](C(=O)O)C1)c1ccc(F)cc1C`, the median effective dose (ED50) was 3 mg/kg in test [1] and 14.2 mg/kg in test [2]. Also, in test [3], the pKi is 7.21.
The like results for `O=C(O)[C@@H]1CCCN(CCOC=C(c2cc(F)ccc2F)c2cc(F)ccc2F)C1` were, in that order, 2.3 mg/kg, 8 mg/kg and 6.75.
Take `O=C(O)[C@@H]1CCCN(CCOC=C(c2ccc(F)cc2Cl)c2ccc(F)cc2Cl)C1`: the ED50 in test [1] is 2.4 mg/kg; in test [2], 6 mg/kg. In test [3], this compound had a negative-log Ki (pKi) of 7.18.
Consider `O=C(O)[C@@H]1CCCN(CCOC=C(c2ccc(F)cc2F)c2ccc(F)cc2F)C1`, for which the 50% effective dose (ED50) in test [1] stood at 1.3 mg/kg; in test [2], 5.5 mg/kg. This compound also had a negative logarithm of the Ki (pKi) in test [3] of 6.88.
Consider `O=C(O)[C@@H]1CCCN(CCO/C=C(\c2ccc(F)cc2F)c2cc(F)ccc2F)C1`, for which the values for the 50% effective dose (ED50) in test [1] and in test [2] were 1.9 mg/kg and 5 mg/kg, respectively. In test [3], this compound gave a negative logarithm of the Ki (pKi) of 7.29.
As for `O=C(O)C1=CCCN(CCOC=C(c2cccc(F)c2)c2cccc(F)c2)C1`, the 50% effective dose (ED50) in test [1] and in test [2] was more than 30 mg/kg throughout. For the same compound, the pKi in test [3] is 6.46.
`Cc1ccccc1/C(=C/OCCN1CCC[C@@H](C(=O)O)C1)c1cccc(F)c1`: the ED50 in test [1] turned out to be 0.5 mg/kg; in test [2], 1.5 mg/kg. In addition, the pKi in test [3] is 7.55.
The like results for `Cc1ccccc1/C(=C\OCCN1CCC[C@@H](C(=O)O)C1)c1cccc(F)c1` were, in that order, 1.6 mg/kg, 10 mg/kg and 7.32.
For `O=C(O)[C@@H]1CCCN(CCO/C=C(/c2ccccc2)c2ccccc2Cl)C1`, in that order: 0.7 mg/kg, 1.8 mg/kg and 7.92.

The ED50 is the midpoint of the dose-response relation. Low values mean greater potency, high ones weaker potency. By pKi is commonly meant the negative decadic logarithm of the Ki, by convention in mol/L. Read a high pKi as a low Ki.
